Source: ChEMBL document CHEMBL1155496, “Discovery of pyrazolyl propionyl cyclohexenamide derivatives as full agonists for the high affinity niacin receptor GPR109A” (Bioorg Med Chem Lett, 2010)
pIC50: −log10 of the molar value.

Assays:
[1] = Cmax in mouse at 1 mg/kg, iv and 2 mg/kg, po; format: ADME, organism-based; conditions: in vivo
In short: (§1)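 Formulated at 0.2 mg/mL in ethanol/PEG/water (10:40:50). Dosed 1 mg/kg IV and 2 mg/kg PO, n = 3 per route. Blood was protein-precipitated with acetonitrile and drug concentration measured by LC/MS/MS.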

[2] = target: Hydroxycarboxylic acid receptor 2 (Homo sapiens) (UniProt Q8TDS4); test: Serum shift in 3H-niacin binding to GPR109A receptor with 4% human serum
Sequence of Hydroxycarboxylic acid receptor 2 (Homo sapiens) (Q8TDS4 whole entry): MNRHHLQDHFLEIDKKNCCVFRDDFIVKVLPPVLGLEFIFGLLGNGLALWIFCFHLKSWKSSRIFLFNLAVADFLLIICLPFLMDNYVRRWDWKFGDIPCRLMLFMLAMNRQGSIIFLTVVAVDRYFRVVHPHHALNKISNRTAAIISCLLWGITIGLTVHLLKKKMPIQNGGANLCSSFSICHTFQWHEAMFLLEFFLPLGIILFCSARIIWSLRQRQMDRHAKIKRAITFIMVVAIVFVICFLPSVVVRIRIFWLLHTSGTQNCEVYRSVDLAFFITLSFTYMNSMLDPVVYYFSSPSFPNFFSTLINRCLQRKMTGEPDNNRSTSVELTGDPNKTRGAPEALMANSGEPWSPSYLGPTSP

[3] = Bioavailability in mouse at 1 mg/kg, iv and 2 mg/kg, po; format: ADME, organism-based; conditions: in vivo; in short: as §1
Cytochrome P450 2C9 = Cytochrome P450 2C9 (Homo sapiens, UniProt P11712); test: Inhibition of CYP2C9 in human liver microsomes; format: ADME, Microsome
Sequence of Cytochrome P450 2C9 (P11712 whole entry): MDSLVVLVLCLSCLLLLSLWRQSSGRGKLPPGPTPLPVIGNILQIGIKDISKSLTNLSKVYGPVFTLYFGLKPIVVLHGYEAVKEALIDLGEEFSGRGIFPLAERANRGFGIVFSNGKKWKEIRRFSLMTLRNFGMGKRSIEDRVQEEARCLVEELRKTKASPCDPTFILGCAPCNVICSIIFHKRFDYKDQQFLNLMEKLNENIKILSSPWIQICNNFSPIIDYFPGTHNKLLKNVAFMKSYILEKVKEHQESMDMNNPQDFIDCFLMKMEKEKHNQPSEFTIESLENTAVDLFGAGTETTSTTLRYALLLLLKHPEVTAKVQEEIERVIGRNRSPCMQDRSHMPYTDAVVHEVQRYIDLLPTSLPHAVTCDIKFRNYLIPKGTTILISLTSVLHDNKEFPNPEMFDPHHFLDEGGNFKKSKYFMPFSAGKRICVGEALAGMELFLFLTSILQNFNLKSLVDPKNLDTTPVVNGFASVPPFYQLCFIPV

Adipocyte = test: Inhibition of lipolysis in human adipocytes assessed as free glycerol level; format: functional, cell-based
In short: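 Lipolysis in human adipocytes; free glycerol release measured and used to calculate IC50.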

Cytochrome P450 2C8 = target: T1, Cytochrome P450 2C8 (Homo sapiens, UniProt P10632); test: Inhibition of CYP2C8 in human liver microsomes; format: ADME, Microsome
T1 sequence (P10632 whole entry): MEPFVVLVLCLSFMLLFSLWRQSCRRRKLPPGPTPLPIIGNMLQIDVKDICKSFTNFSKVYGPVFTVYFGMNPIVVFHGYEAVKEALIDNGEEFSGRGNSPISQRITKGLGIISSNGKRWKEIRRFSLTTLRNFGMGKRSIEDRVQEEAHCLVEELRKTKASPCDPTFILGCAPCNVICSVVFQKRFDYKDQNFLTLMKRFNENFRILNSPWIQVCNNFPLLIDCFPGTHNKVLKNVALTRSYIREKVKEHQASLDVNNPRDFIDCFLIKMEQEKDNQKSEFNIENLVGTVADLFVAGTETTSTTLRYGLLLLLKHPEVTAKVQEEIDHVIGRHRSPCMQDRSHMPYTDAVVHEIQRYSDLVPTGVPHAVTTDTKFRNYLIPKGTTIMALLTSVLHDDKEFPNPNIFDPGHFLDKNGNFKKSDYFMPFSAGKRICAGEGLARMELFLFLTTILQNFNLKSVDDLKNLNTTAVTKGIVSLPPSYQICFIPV
In short: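 Human liver microsomes with taxol as substrate and montelukast as positive control. IC50 determined.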

[4] = Clearance in mouse at 1 mg/kg, iv and 2 mg/kg, po; format: ADME, organism-based; conditions: in vivo; in short: as §1
[5] = Half life in mouse at 1 mg/kg, iv and 2 mg/kg, po; format: ADME, organism-based; conditions: in vivo; in short: as §1
[6] = Volume of distribution at steady state in mouse at 1 mg/kg, iv and 2 mg/kg, po; format: ADME, organism-based; conditions: in vivo, read-out: Vdss; in short: as §1
[7] = Cmax in rat at 1 mg/kg, iv and 2 mg/kg, po; format: ADME, organism-based; conditions: in vivo; in short: as §1
[8] = Volume of distribution at steady state in rat at 1 mg/kg, iv and 2 mg/kg, po; format: ADME, organism-based; conditions: in vivo, read-out: Vdss; in short: as §1
[9] = Half life in rat at 1 mg/kg, iv and 2 mg/kg, po; format: ADME, organism-based; conditions: in vivo; in short: as §1
[10] = Bioavailability in rat at 1 mg/kg, iv and 2 mg/kg, po; format: ADME, organism-based; conditions: in vivo; in short: as §1
[11] = Clearance in rat at 1 mg/kg, iv and 2 mg/kg, po; format: ADME, organism-based; conditions: in vivo; in short: as §1

Structure (SMILES): O=C(CCc1ccc(-c2ccc(O)cc2Cl)cc1)Nc1ccccc1C(=O)O
- Cmax [1]: 930 nM
- serum shift [2]: > 5000
- bioavailability [3]: 4.6%

Structure (SMILES): CC(Cc1ccn(-c2ccc(O)cn2)n1)C(=O)NC1=C(C(=O)O)CCC(c2cccc(F)c2)C1 (stereo unspecified)
- serum shift [2]: 40

Structure (SMILES): O=C(CCc1cnn(-c2ccccc2)c1)Nc1ccccc1C(=O)O
- pIC50 (Cytochrome P450 2C9): 4.82
- serum shift [2]: 40

Structure (SMILES): CC(Cc1ccn(-c2ccc(O)cn2)n1)C(=O)NC1=C(C(=O)O)CCC(c2cc(F)c(F)c(F)c2)C1 (stereo unspecified)
- serum shift [2]: 30

Structure (SMILES): CC(Cc1ccn(-c2ccc(O)cn2)n1)C(=O)Nc1ccccc1C(=O)O (stereo unspecified)
- serum shift [2]: 200

Structure (SMILES): Cc1c(CC(C)C(=O)Nc2ccccc2C(=O)O)cnn1-c1ccc(O)cc1 (stereo unspecified)
- pIC50 (Adipocyte): 7.22
- pIC50 (Cytochrome P450 2C9): 4.66
- serum shift [2]: 60
- pIC50 (Cytochrome P450 2C8): 4.47

Structure (SMILES): O=C(CCc1cnn(-c2ccc(O)cn2)c1)NC1=C(C(=O)O)CCCC1
- clearance [4]: 1.2 mL/min/kg
- pIC50 (Cytochrome P450 2C9): < 4.30
- Cmax [1]: 11500 nM
- half-life [5]: 3.3 h
- serum shift [2]: 240
- Vd [6]: 0.4 L/kg
- bioavailability [3]: 46%

Structure (SMILES): CC(Cc1ccn(-c2ccc(O)cn2)n1)C(=O)NC1=C(C(=O)O)CCC(c2cccc(F)c2F)C1 (stereo unspecified)
- Cmax [7]: 30 nM
- Vd [8]: 0.36 L/kg
- half-life [9]: 0.74 h
- serum shift [2]: 30
- bioavailability [10]: 4.5%
- clearance [11]: 28 mL/min/kg

Structure (SMILES): O=C(CCc1ccn(-c2ccc(O)cn2)n1)Nc1ccccc1C(=O)O
- serum shift [2]: 170

Structure (SMILES): O=C(CCc1ccn(-c2ccc(O)cn2)n1)NC1=C(C(=O)O)CCCC1
- serum shift [2]: 1000

Structure (SMILES): O=C(O)c1cccnc1 [NIACIN]
- pIC50 (Adipocyte): 7.10

Structure (SMILES): CCCC1CCC(C(=O)O)=C(NC(=O)C(C)Cc2ccn(-c3ccc(O)cn3)n2)C1 (stereo unspecified)
- serum shift [2]: 110

Structure (SMILES): CC(Cc1ccn(-c2ccc(O)cn2)n1)C(=O)NC1=C(C(=O)O)CCCC1 (stereo unspecified)
- serum shift [2]: 900

Structure (SMILES): CC(Cc1ccn(-c2ccc(O)cn2)n1)C(=O)NC1=C(C(=O)O)CC[C@@H](C)C1 (stereo partly specified)
- serum shift [2]: 290

Structure (SMILES): O=C(CCc1ccn(-c2ccccc2)n1)Nc1ccccc1C(=O)O
- pIC50 (Cytochrome P450 2C9): 5.60
- pIC50 (Cytochrome P450 2C8): 5.57

Structure (SMILES): O=C(CCc1cnn(-c2ccc(O)cc2)c1)Nc1ccccc1C(=O)O
- clearance [4]: 17 mL/min/kg
- Cmax [1]: 480 nM
- half-life [5]: 3.5 h
- serum shift [2]: 70
- Vd [6]: 3.56 L/kg
- bioavailability [3]: 21%

Structure (SMILES): CC(Cc1ccn(-c2ccc(O)cn2)n1)C(=O)NC1=C(C(=O)O)CC(c2cc(F)cc(F)c2)CC1 (stereo unspecified)
- Cmax [7]: 1580 nM
- pIC50 (Cytochrome P450 2C9): 4.64
- Vd [8]: 0.53 L/kg
- half-life [9]: 5.5 h
- serum shift [2]: 100
- bioavailability [10]: 39%
- clearance [11]: 8.6 mL/min/kg
- pIC50 (Cytochrome P450 2C8): 5.11

Structure (SMILES): Cc1c(CC(C)C(=O)NC2=C(C(=O)O)CCCC2)cnn1-c1ccc(O)cc1 (stereo unspecified)
- pIC50 (Adipocyte): 7.15
- clearance [4]: 3.5 mL/min/kg
- pIC50 (Cytochrome P450 2C9): < 4.00
- Cmax [1]: 4780 nM
- half-life [5]: 4.8 h
- serum shift [2]: 50
- Vd [6]: 0.68 L/kg
- pIC50 (Cytochrome P450 2C8): < 4.00
- bioavailability [3]: 52%
